Data set [1] deals with HeLa. Description: Cytotoxicity against human HeLa cells at 30 uM after 3 days by coulter counter method. It is filed as cell-based. Conditions: 72 h. The gist of the method: (§1)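 Cells seeded at 10,000 cells per cm2; after 16 h, fresh medium with test compound added. Cells trypsinized and counted with a Coulter counter on day 4 (BAEC, HeLa, MCF-7) or day 7 (HMEC-1). Cytotoxicity (cell death) was judged after 3 days in culture. HMEC-1 grown in EGM-2 with supplements and growth factors.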

For a further data set, the species on record is Gallus gallus. Description: Antiangiogenic activity in chicken embryo chorioallantoic membrane model at 250 nmol/disc after 3 days. The data set is classed as functional, tissue-based.
Data set [2] has as its system HMEC-1. The data set is described as follows: Antiangiogenic activity in human HMEC1 cells assessed as inhibition of tube formation at 10 uM after 4 to 6 hrs by matrigel assay. It is filed as functional, cell-based. The gist of the method:
(§2)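 HMEC-1 (60,000 cells) seeded on matrigel (10 mg/mL) after 30 min gelling at 37 °C, in DMEM containing test compound; after 4–6 h cells photographed and tubes scored 0 (none) to 3 (maximal, like untreated control). Mean ± SD of 2–4 independent experiments; Student t test, p < 0.05 significant.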

Data set [3] is described as follows: Cytotoxicity against bovine BAEC cells at 30 uM after 3 days by coulter counter method. It is filed as cell-based, Bos taurus. Conditions: cattle, 72 h. The procedure, abridged:
as §1

For data set [4], the system named is MCF7. The data set is described as follows: Cytotoxicity against human MCF7 cells at 30 uM after 3 days by coulter counter method. It is filed as cell-based. Conditions: mcf7, 72 h. The gist of the method: as §1
Data set [5] relates to HeLa. The data set is described as follows: Cytotoxicity against human HeLa cells at 100 uM after 3 days by coulter counter method. The data set is classed as cell-based. Conditions: 72 h. The gist of the method: as §1
Data set [6] in a line: Antiproliferative activity against human HMEC1 cells after 7 days by coulter counter method. Conditions: HMEC-1, 168 h. The data set is classed as functional, cell-based.
For data set [7], the system named is MCF7. The data set is described as follows: Antiproliferative activity against human MCF7 cells after 4 days by coulter counter method. It is filed as functional, cell-based. Conditions: MCF7, 96 h.
Data set [8] can be described thus: Antimigratory activity against mouse MAEC cell migration at 10 uM after 5 hrs by wound closure assay. The data set is classed as functional. The procedure, abridged:
(§3)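 Confluent MAEC monolayers wounded with a 1.0-mm wide micropipette tip, then incubated in fresh medium with test compound. Wounds photographed after 5 h and width calculated from digital images. Mean ± SD of 2–4 independent experiments; Student t test, p < 0.05 significant.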

Data set [9] has as its system MAEC. The data set is described as follows: Antimigratory activity against mouse MAEC cell migration after 5 hrs by wound closure assay. The data set is classed as functional, cell-based. The procedure, abridged:
as §3

Data set [10] has as its system MAEC. Description: Antimigratory activity against mouse MAEC cell migration at 30 uM after 5 hrs by wound closure assay. The data set is classed as functional. The procedure, abridged:
as §3

Data set [11] in a line: Antiproliferative activity against bovine BAEC cells after 4 days by coulter counter method. The data set is classed as functional, cell-based. Conditions: Bos taurus, 96 h.
Data set [12] can be described thus: Cytotoxicity against human HMEC1 cells at 30 uM after 3 days by coulter counter method. The data set is classed as cell-based. Conditions: hmec-1, 72 h. The gist of the method:
as §1

Data set [13] can be described thus: Cytotoxicity against human HMEC1 cells at 100 uM after 3 days by coulter counter method. The data set is classed as cell-based. Particulars: hmec-1, 72 h. The procedure, abridged:
as §1

For data set [14], the system named is MCF7. The data set is described as follows: Cytotoxicity against human MCF7 cells at 100 uM after 3 days by coulter counter method. The data set is classed as cell-based. Conditions: mcf7, 72 h. The procedure, abridged:
as §1

Data set [15] in a line: Cytotoxicity against bovine BAEC cells at 100 uM after 3 days by coulter counter method. It is filed as cell-based, Bos taurus. Conditions: cattle, 72 h. The procedure, abridged: as §1
Data set [16] deals with HMEC-1. Description: Antiangiogenic activity in human HMEC1 cells assessed as inhibition of tube formation at 30 uM after 4 to 6 hrs by matrigel assay. It is filed as functional, cell-based. The procedure, abridged: as §2
The test system of data set [17] is HeLa. Description: Antiproliferative activity against human HeLa cells after 4 days by coulter counter method. Conditions: 96 h. It is filed as functional, cell-based.
The test system of data set [18] is HMEC-1. The data set is described as follows: Antiangiogenic activity in human HMEC1 cells assessed as inhibition of tube formation after 4 to 6 hrs by matrigel assay. The data set is classed as functional, cell-based. The gist of the method: as §2

Calls of active or inactive are those of the source. The rule behind the calls is not given here.

`CCOC(=O)CN(Cc1cccc(F)c1)c1ccc2c(c1)OC(C)(COc1ccc(C(=N)N)cc1)CN2C` (stereo not drawn): the Activity entry (with HeLa [1]; in data set [3]; in the data set on MCF7 [4]; with HeLa [5]; in [12]; in data set [13]) was “Toxic” throughout. Moreover, the Activity result (in the data set on MCF7 [14]; in [15]) was “Toxic” each time. Moreover, the inhibition entry in the data set filed under Gallus gallus, in the data set on MAEC [10] and in the data set on HMEC-1 [16] was “Active” throughout. Also, in the data set with HMEC-1 [2], the inhibition entry was “inactive”. In addition, the IC50 in data set [6] was 2.6 µM; with MCF7 [7], 3.9 µM; in data set [11], 4.1 µM; with HeLa [17], 4.5 µM. The inhibition at 10 µM in data set [8] is 50%. Also, the inhibition result in the data set with MAEC [9] is “Dose-dependent effect”.
As to `CCOC(=O)CN(Cc1cc(F)cc(F)c1)c1ccc2c(c1)OC(C)(COc1ccc(C(=N)N)cc1)CN2C` (stereo not drawn), the Activity entry (with HeLa [1]; in [3]; in the data set with MCF7 [4]; in the data set with HeLa [5]; in [12]; in [13]) was “Toxic” throughout. Besides, the Activity entry (with MCF7 [14]; in [15]) was “Toxic” in each case. For the same compound, the inhibition result in the data set filed under Gallus gallus, in the data set on MAEC [10] and with HMEC-1 [16] was “Active” in each case. In addition, in the data set with HMEC-1 [2], the inhibition result is “inactive”. Further, the IC50 came to 1.8 µM in data set [6], 3.5 µM in the data set with MCF7 [7], 4.1 µM in data set [11] and 4.9 µM with HeLa [17]. In data set [8], 10 µM produced 50% inhibition. In addition, the inhibition entry in the data set on MAEC [9] is “Dose-dependent effect”.
Turning to `CCOC(=O)CN(Cc1ccc(F)c(F)c1)c1ccc2c(c1)OC(C)(COc1ccc(C(=N)N)cc1)CN2C` (stereo not drawn), the Activity entry (in the data set on HeLa [1]; in data set [3]; with MCF7 [4]; in the data set on HeLa [5]; in data set [12]; in data set [13]) was “Toxic” in each case. For the same compound, the Activity result (in the data set with MCF7 [14]; in [15]) was “Toxic” in each case. For the same compound, the inhibition result in the data set filed under Gallus gallus, with MAEC [10] and in the data set on HMEC-1 [16] was “Active” in each case. Further, the inhibition result with HMEC-1 [2] was “inactive”. Further, the IC50 in [6] came to 2.5 µM; in the data set with MCF7 [7], 4 µM; in [11], 4 µM; in the data set on HeLa [17], 4.1 µM. The compound further yielded an inhibition at 10 µM in data set [8] of 50%. In the data set on MAEC [9], the inhibition entry was “Dose-dependent effect”.
On to `CCOC(=O)C(=O)N(Cc1ccc(F)c(F)c1)c1ccc2c(c1)OC(C)(COc1ccc(C(=N)N)cc1)CN2C` (stereo not drawn), for which the Activity result in the data set on HeLa [1] is recorded as “Non-toxic”; in [3], “Non-toxic”; in the data set with MCF7 [4], “Non-toxic”; in the data set with HeLa [5] it was “Toxic”; in data set [12], “Non-toxic”; in [13], “Toxic”. Also, the Activity entry (with MCF7 [14]; in data set [15]) was “Toxic” throughout. The inhibition entry in the data set listed under Gallus gallus and in the data set on MAEC [10] was “Active” each time. Besides, the IC50 in data set [6] turned out to be 6.7 µM; in the data set on MCF7 [7] it was 5.8 µM; in data set [11], 4.9 µM; in the data set on HeLa [17], 11 µM. Further, in data set [8], the inhibition at 10 µM is 50%. The inhibition entry in the data set on HMEC-1 [18] and with MAEC [9] was “Dose-dependent effect” throughout.
`CCOC(=O)CN(Cc1ccc(F)c(F)c1)c1ccc2c(c1)N(C)CC(C)(COc1ccc(C(=N)N)cc1)O2` (stereo not drawn): the Activity entry (in the data set on HeLa [1]; in data set [3]; with MCF7 [4]; in the data set with HeLa [5]; in data set [12]; in data set [13]) was “Toxic” throughout. The Activity result (in the data set on MCF7 [14]; in data set [15]) was “Toxic” each time. The inhibition result in the data set listed under Gallus gallus, in the data set with MAEC [10] and in the data set on HMEC-1 [16] was “Active” in each case. Further, the inhibition result in the data set on HMEC-1 [2] was “inactive”. Besides, the IC50 was found to be 4.2 µM in [6], 3.9 µM in the data set with MCF7 [7], 4.1 µM in data set [11] and 4.8 µM in the data set on HeLa [17]. The same compound registered an inhibition at 10 µM in data set [8] of 50%. Besides, in the data set with MAEC [9], the inhibition result was “Dose-dependent effect”.
With `CCOC(=O)C(=O)N(Cc1ccc(F)cc1)c1ccc2c(c1)OC(C)(COc1ccc(C(=N)N)cc1)CN2C` (stereo not drawn), the Activity result is recorded as “Non-toxic” in the data set on HeLa [1]; “Non-toxic” in [3]; “Non-toxic” in the data set with MCF7 [4]; “Toxic” in the data set on HeLa [5]; “Non-toxic” in data set [12]; “Toxic” in data set [13]. The Activity result (in the data set on MCF7 [14]; in data set [15]) was “Toxic” throughout. For the same compound, the inhibition entry in the data set filed under Gallus gallus and in the data set on MAEC [10] was “Active” each time. Also, the IC50 amounted to 7.6 µM in data set [6], 6.3 µM in the data set on MCF7 [7], 6.9 µM in data set [11] and 14 µM with HeLa [17]. In data set [8], this compound displayed an inhibition at 10 µM of 50%. Moreover, the inhibition entry in the data set with HMEC-1 [18] and in the data set on MAEC [9] was “Dose-dependent effect” in each case.
As to `CCOC(=O)C(=O)N(Cc1ccc(F)cc1)c1ccc2c(c1)N(C)CC(C)(COc1ccc(C(=N)N)cc1)O2` (stereo not drawn), the Activity entry in the data set on HeLa [1] is reported as “Non-toxic”; in [3] it was “Non-toxic”; in the data set on MCF7 [4] it was “Non-toxic”; with HeLa [5], “Toxic”; in [12] it was “Non-toxic”; in data set [13], “Toxic”. The Activity result (with MCF7 [14]; in data set [15]) was “Toxic” in each case. The inhibition entry in the data set listed under Gallus gallus and with MAEC [10] was “Active” throughout. For the same compound, the IC50 in data set [6] was 8.4 µM; in the data set on MCF7 [7], 5.5 µM; in data set [11] it was 6.6 µM; with HeLa [17], 14 µM. In data set [8], this compound showed an inhibition at 10 µM of 50%. The inhibition result with HMEC-1 [18] and with MAEC [9] was “Dose-dependent effect” throughout.
As to `CCOC(=O)CN(Cc1ccc(F)cc1)c1ccc2c(c1)N(C)CC(C)(COc1ccc(C(=N)N)cc1)O2` (stereo not drawn), the Activity entry (with HeLa [1]; in data set [3]; with MCF7 [4]; with HeLa [5]; in data set [12]; in data set [13]) was “Toxic” throughout. For the same compound, the Activity entry (in the data set on MCF7 [14]; in data set [15]) was “Toxic” in each case. In addition, the inhibition result in the data set listed under Gallus gallus, with MAEC [10] and in the data set with HMEC-1 [16] was “Active” throughout. In addition, the inhibition result with HMEC-1 [2] is “inactive”. Moreover, the IC50 in data set [6] came to 6 µM; with MCF7 [7], 4.1 µM; in data set [11] it was 3.8 µM; with HeLa [17], 4.8 µM. For the same compound, the inhibition at 10 µM in data set [8] was determined as 50%. Further, the inhibition result in the data set on MAEC [9] was “Dose-dependent effect”.
`CCOC(=O)C(=O)N(Cc1ccc(F)c(F)c1)c1ccc2c(c1)N(C)CC(C)(COc1ccc(C(=N)N)cc1)O2` (stereo not drawn): the Activity entry with HeLa [1] is “Non-toxic”; in data set [3], “Non-toxic”; with MCF7 [4] it was “Non-toxic”; with HeLa [5] it was “Toxic”; in [12], “Non-toxic”; in data set [13] it was “Toxic”. The Activity entry (with MCF7 [14]; in [15]) was “Toxic” throughout. The inhibition result in the data set filed under Gallus gallus and in the data set with MAEC [10] was “Active” in each case. Further, the IC50 in data set [6] was 8.3 µM; in the data set with MCF7 [7] it was 6.3 µM; in data set [11] it was 7.4 µM; with HeLa [17], 14 µM. This compound also showed an inhibition at 10 µM in data set [8] of 50%. The inhibition entry in the data set with HMEC-1 [18] and in the data set on MAEC [9] was “Dose-dependent effect” in each case.

(Values after ChEMBL document CHEMBL2216753, “Novel 1,4-benzoxazine and 1,4-benzodioxine inhibitors of angiogenesis” (Eur J Med Chem, 2012).)
